Tests used:
PA-1 = assay: Cytotoxicity against human PA1 cells by resazurin reduction test; format: functional, cell-based
Summary of the method: (§1)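 Antiproliferative effect read by resazurin reduction. Cells were a human fibroblast primary culture, PA1 (ovarian carcinoma), and PC3 and DU145 (prostatic carcinoma).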

[1] = molecular target: T1, Serine/threonine-protein kinase pim-3 (Homo sapiens, UniProt Q86V86); assay: Inhibition of Pim-3 using RSRHSSYPAGT as substrate assessed as residual activity at 1 uM after 30 mins
Summary of the method: (§2)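 Each Pim isoform (Pim-1, Pim-2, Pim-3) was assayed in duplicate by a previously published method. Compounds were tested at single concentrations of 10 and 1, and results are given as percent residual kinase activity.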

DU-145 = assay: Cytotoxicity against human DU145 cells by resazurin reduction test; format: functional, cell-based; summary of the method: as §1
PC-3 = assay: Cytotoxicity against human PC3 cells by resazurin reduction test; format: functional, cell-based; summary of the method: as §1
[2] = molecular target: T1, Serine/threonine-protein kinase pim-3; assay: Inhibition of Pim-3 using RSRHSSYPAGT as substrate after 30 mins
Summary of the method: (§3)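 Kinase assays on each Pim isoform were run in duplicate by a previously published method.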

[3] = Cytotoxicity against human fibroblasts by resazurin reduction test; format: cell-based; conditions: Fibroblast; summary of the method: as §1
[4] = molecular target: T1, Serine/threonine-protein kinase pim-3; assay: Inhibition of Pim-3 using RSRHSSYPAGT as substrate assessed as residual activity at 10 uM after 30 mins; summary of the method: as §2
[5] = molecular target: T2, Serine/threonine-protein kinase pim-1 (Homo sapiens, UniProt P11309); assay: Inhibition of Pim-1 using RSRHSSYPAGT as substrate assessed as residual activity at 1 uM after 30 mins; summary of the method: as §2
Target sequence in this assay (P11309 whole entry, looked up): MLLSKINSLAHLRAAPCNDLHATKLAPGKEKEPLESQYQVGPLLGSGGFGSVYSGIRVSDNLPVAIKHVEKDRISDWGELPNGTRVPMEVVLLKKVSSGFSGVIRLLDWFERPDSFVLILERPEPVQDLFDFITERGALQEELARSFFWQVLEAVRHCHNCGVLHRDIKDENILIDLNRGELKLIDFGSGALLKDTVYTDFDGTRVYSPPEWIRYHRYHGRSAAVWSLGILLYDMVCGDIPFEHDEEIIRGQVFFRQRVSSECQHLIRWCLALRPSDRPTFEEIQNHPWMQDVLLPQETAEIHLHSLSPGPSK

[6] = molecular target: T2, Serine/threonine-protein kinase pim-1; assay: Inhibition of Pim-1 using RSRHSSYPAGT as substrate after 30 mins; summary of the method: as §3
Target sequence in this assay (P11309 whole entry): as the sequence (P11309 whole entry, looked up) above

[7] = molecular target: Serine/threonine-protein kinase pim-2 (Homo sapiens) (UniProt Q9P1W9); assay: Inhibition of Pim-2 using RSRHSSYPAGT as substrate assessed as residual activity at 10 uM after 30 mins; summary of the method: as §2
Chain of Serine/threonine-protein kinase pim-2 (Homo sapiens) (Q9P1W9 whole entry, looked up): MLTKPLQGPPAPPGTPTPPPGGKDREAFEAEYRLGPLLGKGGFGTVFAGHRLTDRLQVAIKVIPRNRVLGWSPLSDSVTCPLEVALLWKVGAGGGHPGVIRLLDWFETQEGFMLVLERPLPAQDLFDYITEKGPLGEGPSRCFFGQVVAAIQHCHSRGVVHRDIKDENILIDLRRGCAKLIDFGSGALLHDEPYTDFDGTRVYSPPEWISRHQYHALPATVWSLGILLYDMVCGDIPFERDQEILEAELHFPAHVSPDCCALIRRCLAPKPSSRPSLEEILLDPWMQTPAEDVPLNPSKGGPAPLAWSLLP

[8] = molecular target: T2, Serine/threonine-protein kinase pim-1; assay: Inhibition of Pim-1 using RSRHSSYPAGT as substrate assessed as residual activity at 10 uM after 30 mins; summary of the method: as §2
Target sequence in this assay (P11309 whole entry, looked up): as the sequence (P11309 whole entry, looked up) above

[9] = molecular target: Serine/threonine-protein kinase pim-2 (Homo sapiens) (UniProt Q9P1W9); assay: Inhibition of Pim-2 using RSRHSSYPAGT as substrate assessed as residual activity at 1 uM after 30 mins; summary of the method: as §2

Activity [1] [%] | IC50 [2] [nM] | Activity [4] [%] | Activity [5] [%] | IC50 [6] [nM] | Activity [7] [%] | Activity [8] [%] | Activity [9] [%] | Compound | IC50 (PA-1) [nM] | IC50 (DU-145) [nM] | IC50 (PC-3) [nM] | IC50 [3] [nM]
16 | 200 | 3 | 23 | 470 | 54 | 4 | 97 | CC(C)(C)OC(=O)NCCCCn1c2ccccc2c2ccc3c(C=O)c[nH]c3c21 | 14900 | 12200 | 13100 | 17300
3 | 41 | 2 | 3 | 46 | 40 | 1 | 32 | N#CCCCCn1c2ccccc2c2ccc3c(C=O)c[nH]c3c21 | 8000 | 20000 | 16000 | 14500
7 | 80 | 1 | 24 | 75 | 22 | 10 | 74 | CN(C)CCCCn1c2ccccc2c2ccc3c(C=O)c[nH]c3c21 | 486 | 960 | 650 | 630
